Data on nine compounds can be found in ChEMBL document CHEMBL1141778, “Iminosugar-producing Thai medicinal plants” (J Nat Prod, 2005).

A short description of assay [1]: Inhibition of alpha-L-fucosidase. In short, it runs like this: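 Bovine epididymis alpha-L-fucosidase at pH 5.5 with the matching p-nitrophenyl glycoside as substrate. The reaction was stopped with 400 mM Na2CO3, and released p-nitrophenol was read at 400 nm.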
A short description of assay [2]: (§1) Inhibition of almond beta-glucosidase. More on the design: species or system Prunus dulcis. In outline:
(§2)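 The substrate was the matching p-nitrophenyl glycoside. Reactions were terminated with 400 mM Na2CO3, and liberated p-nitrophenol was measured spectrophotometrically at 400 nm.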

The target in assay [3] is T1, Sucrase-isomaltase, intestinal (Rattus norvegicus, UniProt P23739). In words: Inhibition of rat intestinal sucrase. In short, it runs like this:
(§3)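 Enzyme source was brush border membranes prepared from rat small intestine, assayed at pH 5.8 with sucrose (sucrase) or isomaltose (isomaltase) as substrate. Released D-glucose was quantified colorimetrically with a glucose test kit.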

Assay [4] concerns the target T1, Sucrase-isomaltase, intestinal. As to the kind of experiment: Inhibition of rat intestinal isomaltase. In short, it runs like this:
as §3

In another assay the test system is Prunus dulcis. The assay is described as §1. In short, it runs like this: as §2
A short description of assay [5]: Inhibition of bovine liver beta-galactosidase. Also on record: species or system Bos taurus. In outline:
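Bovine liver beta-galactosidase at pH 6.8 with the matching p-nitrophenyl glycoside substrate. Stopped by adding 400 mM Na2CO3; released p-nitrophenol was measured at 400 nm.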

Activity calls are given as the source filed them. The rule behind the calls is not given here.

T1 sequence (P23739 1-1013 limits assumed): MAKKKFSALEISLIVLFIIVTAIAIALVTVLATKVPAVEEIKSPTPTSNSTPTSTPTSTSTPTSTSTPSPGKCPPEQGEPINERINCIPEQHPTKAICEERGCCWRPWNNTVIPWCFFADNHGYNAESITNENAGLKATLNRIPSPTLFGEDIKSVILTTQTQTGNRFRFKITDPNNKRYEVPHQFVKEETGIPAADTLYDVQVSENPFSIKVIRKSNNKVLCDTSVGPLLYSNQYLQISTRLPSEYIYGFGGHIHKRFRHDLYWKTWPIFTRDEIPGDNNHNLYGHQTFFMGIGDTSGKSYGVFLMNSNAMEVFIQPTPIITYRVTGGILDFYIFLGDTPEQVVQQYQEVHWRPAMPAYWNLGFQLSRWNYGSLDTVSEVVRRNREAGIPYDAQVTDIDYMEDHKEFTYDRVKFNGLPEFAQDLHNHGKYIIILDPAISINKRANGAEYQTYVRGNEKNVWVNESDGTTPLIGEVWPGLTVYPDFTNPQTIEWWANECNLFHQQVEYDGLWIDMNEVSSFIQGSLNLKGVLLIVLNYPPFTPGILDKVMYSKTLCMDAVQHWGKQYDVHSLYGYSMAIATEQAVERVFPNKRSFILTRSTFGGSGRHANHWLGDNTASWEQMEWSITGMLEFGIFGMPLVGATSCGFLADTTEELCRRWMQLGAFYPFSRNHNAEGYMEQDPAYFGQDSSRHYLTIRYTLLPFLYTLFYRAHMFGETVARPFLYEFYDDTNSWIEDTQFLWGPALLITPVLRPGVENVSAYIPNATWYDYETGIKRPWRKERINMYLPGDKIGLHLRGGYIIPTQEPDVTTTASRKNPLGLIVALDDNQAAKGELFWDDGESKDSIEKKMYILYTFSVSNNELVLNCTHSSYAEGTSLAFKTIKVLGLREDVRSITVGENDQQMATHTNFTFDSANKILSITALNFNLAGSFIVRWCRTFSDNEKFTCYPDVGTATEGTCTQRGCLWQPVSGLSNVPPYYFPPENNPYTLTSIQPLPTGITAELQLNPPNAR
T1 sequence (P23739 1014-1841 limits assumed): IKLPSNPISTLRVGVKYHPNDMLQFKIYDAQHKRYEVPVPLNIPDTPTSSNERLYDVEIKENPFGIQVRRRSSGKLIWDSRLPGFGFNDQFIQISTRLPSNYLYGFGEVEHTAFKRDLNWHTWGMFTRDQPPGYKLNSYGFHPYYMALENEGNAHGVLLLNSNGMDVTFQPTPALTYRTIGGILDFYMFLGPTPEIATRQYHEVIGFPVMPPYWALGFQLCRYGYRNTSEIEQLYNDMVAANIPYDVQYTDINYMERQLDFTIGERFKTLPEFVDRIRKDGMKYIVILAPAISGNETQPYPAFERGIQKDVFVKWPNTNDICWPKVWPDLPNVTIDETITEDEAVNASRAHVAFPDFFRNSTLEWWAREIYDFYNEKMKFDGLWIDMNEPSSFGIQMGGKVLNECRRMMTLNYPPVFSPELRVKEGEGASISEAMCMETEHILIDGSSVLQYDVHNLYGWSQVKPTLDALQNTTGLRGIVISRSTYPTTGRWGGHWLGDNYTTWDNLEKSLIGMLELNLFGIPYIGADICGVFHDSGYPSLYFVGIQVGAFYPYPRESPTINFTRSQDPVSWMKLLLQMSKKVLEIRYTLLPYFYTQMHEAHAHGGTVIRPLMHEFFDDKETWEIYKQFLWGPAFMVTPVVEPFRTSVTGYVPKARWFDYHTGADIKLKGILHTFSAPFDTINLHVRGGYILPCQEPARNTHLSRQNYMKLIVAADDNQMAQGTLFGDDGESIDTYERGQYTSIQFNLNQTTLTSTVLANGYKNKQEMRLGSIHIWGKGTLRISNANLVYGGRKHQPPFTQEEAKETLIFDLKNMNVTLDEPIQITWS

With `OC[C@H]1NC[C@@H](O[C@@H]2O[C@H](CO)[C@@H](O)[C@H](O)[C@H]2O)[C@@H](O)[C@@H]1O`, in assay [1], the outcome was inactive.

A word on the IC50: it is the concentration at which inhibition is half-maximal. Read a low IC50 as higher potency. With `OC[C@@H]1N[C@H](CO)[C@@H](O)[C@@H]1O`, the IC50 in assay [2] is 320 µM; in assay [3], 1000 µM; in assay [4] it was 1000 µM.

By Ki is commonly meant the dissociation constant of the complex between target and ligand, obtained from inhibition or displacement. Higher therefore signals a looser hold on the target. With `OC[C@H]1O[C@H](OC[C@H]2NC[C@@H](O)[C@@H](O)[C@@H]2O)[C@H](O)[C@@H](O)[C@@H]1O`, the Ki in assay [1] was found to be 19 µM.

As to `OC[C@H]1N[C@H](CO)[C@@H](O[C@@H]2O[C@H](CO)[C@@H](O)[C@H](O)[C@H]2O)[C@@H]1O`, the result in the assay on Prunus dulcis was inactive. The compound also registered an IC50 in assay [5] of 270 µM.

Regarding `OC[C@H]1NC[C@@H](O)[C@@H](O)[C@@H]1O[C@@H]1O[C@H](CO)[C@@H](O)[C@H](O)[C@H]1O`, the outcome in assay [1] was inactive.

Regarding `C[C@@H]1O[C@@H](O[C@@H]2CN[C@H](CO)[C@@H](O)[C@@H]2O)[C@H](O)[C@H](O)[C@H]1O`, in assay [1], the affinity corresponds to a Ki of 0.06 µM.

Turning to `OC[C@H]1N[C@H](CO)[C@@H](O)[C@H]1O`, the 50% inhibitory concentration (IC50) turned out to be 7.8 µM in assay [2] and 3.3 µM in assay [5].

In the case of `OC[C@H]1NC[C@@H](O)[C@@H](O[C@@H]2O[C@H](CO)[C@@H](O)[C@H](O)[C@H]2O)[C@@H]1O`, the outcome in assay [1] was inactive.

For `OC[C@H]1NC[C@@H](O[C@H]2O[C@H](CO)[C@H](O)[C@H](O)[C@H]2O)[C@@H](O)[C@@H]1O`, the outcome in assay [1] was inactive.
